Assay results as given in ChEMBL document CHEMBL3102710, “Design, synthesis, and evaluation of fimbrolide-nitric oxide donor hybrids as antimicrobial agents” (J Med Chem, 2013).
Activity calls are given as the source filed them. Unless noted, the rule behind the calls is not given here.

Assays:
[1] = Inhibition of quorum sensing system in Pseudomonas aeruginosa PAO1 MH602 harboring lasB promoter fused with GFP-ASV assessed as reduction in GFP-ASV reporter protein expression at 29 uM measured every 30 mins relative to control
Outline: (§1)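 P. aeruginosa PAO1 carrying a PlasB::gfp(ASV) fusion plasmid, which makes its own AHL signals, incubated with compounds at 88.8, 29.6, 9.9, 3.3 or 1.0 μM. GFP fluorescence (RFU) read every half hour. Percent QS inhibition is the percent RFU difference between sample and untreated control, taken at the time point when control fluorescence peaks.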

Pseudomonas aeruginosa [2] = experiment: Antibacterial activity against Pseudomonas aeruginosa PAO1 MH602 harboring lasB promoter fused with GFP-ASV assessed as growth inhibition at 88 uM measured every 30 mins by GFP-ASV reporter gene assay; format: organism-based; details: for Activity: pseudomonas aeruginosa, in vivo, 0.5 h, 88 µM
Outline: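 Cell growth of the PAO1 PlasB::gfp(ASV) reporter strain tracked as OD600 every half hour during compound incubation, alongside GFP readings. Growth is compared against the untreated control.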

[3] = Inhibition of quorum sensing system in Pseudomonas aeruginosa PAO1 MH602 harboring lasB promoter fused with GFP-ASV assessed as reduction in GFP-ASV reporter protein expression measured every 30 mins; outline: as §1
Pseudomonas aeruginosa [4] = experiment: Antibacterial activity against Pseudomonas aeruginosa PAO1 assessed as inhibition of biofilm formation at 150 uM after 6 hrs by crystal violet staining assay relative to control; format: functional; details: for inhibition at 150 µM: PAO1, 6 h
[5] = Inhibition of quorum sensing system in Pseudomonas aeruginosa PAO1 MH602 harboring lasB promoter fused with GFP-ASV assessed as reduction in GFP-ASV reporter protein expression at 3.2 uM measured every 30 mins relative to control; outline: as §1
[6] = Inhibition of quorum sensing system in Pseudomonas aeruginosa PAO1 MH602 harboring lasB promoter fused with GFP-ASV assessed as reduction in GFP-ASV reporter protein expression at 266 uM measured every 30 mins relative to control
[7] = Inhibition of quorum sensing system in Pseudomonas aeruginosa PAO1 MH602 harboring lasB promoter fused with GFP-ASV assessed as reduction in GFP-ASV reporter protein expression at 88 uM measured every 30 mins relative to control; outline: as §1
[8] = Inhibition of quorum sensing system in Pseudomonas aeruginosa PAO1 MH602 harboring lasB promoter fused with GFP-ASV assessed as reduction in GFP-ASV reporter protein expression at 9.8 uM measured every 30 mins relative to control; outline: as §1
[9] = Induction of nitric oxide release in PBS buffer supplemented with L-cysteine, xanthine, xanthine oxidase assessed as nitrite release at 250 to 500 uM after 1 hr by Griess assay; format: physicochemical
Outline: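 Total NO release was quantified as nitrite with Griess reagent, which detects nitrite at ≥1 μM. Because of that limit, compounds were added at 250 μM and 500 μM.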

Pseudomonas aeruginosa [10] = experiment: Induction of nitric oxide-dependent nirS gene expression in Pseudomonas aeruginosa at 500 uM incubated for 2 hrs under dark condition by GFP reporter gene assay relative to untreated control; format: functional
Pseudomonas aeruginosa [11] = experiment: Antibacterial activity against Pseudomonas aeruginosa assessed as growth inhibition at 500 uM after 2 hrs by GFP reporter gene assay; format: organism-based; details: in vivo
Pseudomonas aeruginosa [12] = experiment: Antibacterial activity against Pseudomonas aeruginosa PAO1 assessed as growth inhibition at 150 uM after 6 hrs; format: organism-based; details: in vivo
Pseudomonas aeruginosa [13] = experiment: Antibacterial activity against Pseudomonas aeruginosa MH602 harboring lasB promoter fused with GFP-ASV assessed as growth inhibition at 266 uM measured every 30 mins by GFP-ASV reporter gene assay; format: organism-based; details: MH602, 0.5 h, read-out: GI

| Structure (SMILES) | inhibition [1] | Activity (Pseudomonas aeruginosa [2]) | inhibition [3] | inhibition (Pseudomonas aeruginosa [4]) | inhibition [5] | inhibition [6] [%] | inhibition [7] [%] | inhibition [8] | Activity [9] | Activity (Pseudomonas aeruginosa [10]) | Activity (Pseudomonas aeruginosa [11]) | Activity (Pseudomonas aeruginosa [12]) | inhibition at 150 µM (Pseudomonas aeruginosa [4]) [%] | inhibition at 266 µM (Pseudomonas aeruginosa [13]) [%] | inhibition at 88 µM (Pseudomonas aeruginosa [2]; Pseudomonas aeruginosa, PAO1 MH602, 0.5 h, read-out: GI) [%] | fold change (FC) (Pseudomonas aeruginosa [10]) |
| --- | --- | --- | --- | --- | --- | --- | --- | --- | --- | --- | --- | --- | --- | --- | --- | --- |
| CCCCCC(OC(=O)CC(=O)N1CCN(/[N+]([O-])=N/OC)CC1)C1=CC(=C(Br)Br)OC1=O (configuration not stated) | 23.7% | Non-toxic | Dose-dependent effect | inactive | inactive | 62.9 | 41.5 | 9.5% |  |  |  |  |  |  |  |  |
| CCCC(OC(=O)CCC(=O)N1CCN(/[N+]([O-])=N/OC)CC1)C1=CC(=C(Br)Br)OC1=O (configuration not stated) | 17.7% | Non-toxic | Dose-dependent effect | inactive | inactive | 65.4 | 39.3 | 4.6% |  |  |  |  |  |  |  |  |
| CCCC(SC(=O)CCCCCO[N+](=O)[O-])C1=CC(=C(Br)Br)OC1=O (configuration not stated) | inactive | Non-toxic | Dose-dependent effect |  | inactive | 47.8 | 10.1 | inactive | Active |  |  |  |  |  |  |  |
| CCCC(OC(=O)CCCO[N+](=O)[O-])C1=CC(=C(Br)Br)OC1=O (configuration not stated) | 12.3% | Non-toxic | Dose-dependent effect |  | inactive | 55.8 | 28.6 | 8% | 1 µM | inactive | Non-toxic |  |  |  |  |  |
| CCCC(OC(=O)CCO[N+](=O)[O-])C1=CC(=C(Br)Br)OC1=O (configuration not stated) | 43.1% | Non-toxic | Dose-dependent effect |  | inactive | 80.6 | 62.8 | 12.5% |  | inactive | Non-toxic |  |  |  |  |  |
| CCCC(OC(=O)CCCCCCCO[N+](=O)[O-])C1=CC(=C(Br)Br)OC1=O (configuration not stated) | inactive | Non-toxic | Dose-dependent effect |  | inactive | 40.6 | 12.9 | inactive | 1 µM | inactive | Non-toxic |  |  |  |  |  |
| O=[N+]([O-])O[C@H]1CO[C@H]2[C@@H]1OC[C@H]2O[N+](=O)[O-] [ISOSORBIDE DINITRATE] |  |  |  |  |  |  |  |  | 4 µM | inactive | Non-toxic |  |  |  |  |  |
| CCCC(S)C1=CC(=C(Br)Br)OC1=O (configuration not stated) | 4.3% | Non-toxic | Dose-dependent effect |  | inactive | 50.5 | 17.9 | 1.5% |  |  |  |  |  |  |  |  |
| CCCC(OC(=O)CO/N=[N+](\[O-])N(CC)CC)C1=CC(=C(Br)Br)OC1=O (configuration not stated) | 30% | Non-toxic | Dose-dependent effect | inactive | inactive | 74.8 | 52 | 6.2% |  |  |  |  |  |  |  |  |
| CCCCCCCC(O[N+](=O)[O-])C1=CC(=C(Br)Br)OC1=O (configuration not stated) | inactive | Non-toxic | Dose-dependent effect |  | inactive | 58.2 | 19.2 | inactive | Active | inactive | Non-toxic |  |  |  |  |  |
| CCCC(O)C1=CC(=C(Br)Br)OC1=O (configuration not stated) | 37% | Non-toxic | Dose-dependent effect |  | inactive | 85.8 | 62.9 | 16.7% |  |  |  |  |  |  |  |  |
| CCCC(O[N+](=O)[O-])C1=CC(=C(Br)Br)OC1=O (configuration not stated) | 39.9% | Non-toxic | Dose-dependent effect |  | inactive | 91.1 | 71.4 | 22.4% | 1 µM | inactive | Non-toxic | Non-toxic | 70 | > 15 |  |  |
| CCCCCCCCCCCC(OC(=O)CCC(=O)N1CCN(/[N+]([O-])=N/OC)CC1)C1=CC(=C(Br)Br)OC1=O (configuration not stated) | inactive | Non-toxic | Dose-dependent effect | inactive | inactive | 41.9 | 6 | inactive |  |  |  |  |  |  |  |  |
| CCCCC1=CC(=C(Br)Br)OC1=O | 17% | Non-toxic | Dose-dependent effect |  | inactive | 69.8 | 34.1 | inactive |  |  |  |  |  |  |  |  |
| CCCC(OC(=O)CCCCCCCCCCO[N+](=O)[O-])C1=CC(=C(Br)Br)OC1=O (configuration not stated) | 6.2% | Non-toxic | Dose-dependent effect |  | inactive | 54.8 | 21.8 | inactive | Active | inactive | Non-toxic |  |  |  |  |  |
| CCCC(SC(=O)CCCO[N+](=O)[O-])C1=CC(=C(Br)Br)OC1=O (configuration not stated) | inactive | Non-toxic | Dose-dependent effect |  | inactive | 54.2 | 13.8 | inactive | Active | inactive | Non-toxic |  |  |  |  |  |
| CCCC(OC(=O)CO/N=[N+](\[O-])N1CCOCC1)C1=CC(=C(Br)Br)OC1=O (configuration not stated) | 15.9% | Non-toxic | Dose-dependent effect | inactive | inactive | 72.1 | 47.5 | inactive |  |  |  |  |  |  |  |  |
| CC(O[N+](=O)[O-])C1=CC(=C(Br)Br)OC1=O (configuration not stated) | 29% |  | Dose-dependent effect | Active | inactive | 94.3 | 70.4 | inactive |  | inactive | Toxic |  |  | > 15 | > 15 |  |
| CCCCCC(O[N+](=O)[O-])C1=CC(=C(Br)Br)OC1=O (configuration not stated) | 32.5% | Non-toxic | Dose-dependent effect |  | inactive | 73.1 | 56.4 | inactive | 1 µM | inactive | Non-toxic | Non-toxic | 70 |  |  |  |
| CCCC(OC(=O)CCCCCO[N+](=O)[O-])C1=CC(=C(Br)Br)OC1=O (configuration not stated) | 7.9% | Non-toxic | Dose-dependent effect |  | inactive | 54.1 | 18.8 | inactive |  | inactive | Non-toxic |  |  |  |  |  |
| CCCCCCC(O[N+](=O)[O-])C1=CC(=C(Br)Br)OC1=O (configuration not stated) | 9.5% | Non-toxic | Dose-dependent effect |  | inactive | 65.7 | 29.9 | inactive |  | inactive | Non-toxic |  |  |  |  |  |
| CCCCC1=C(Br)/C(=C/Br)OC1=O | 5.9% | Non-toxic | Dose-dependent effect |  | inactive | 75.8 | 39.9 | inactive |  |  |  |  |  |  |  |  |
| CCCC(SC(=O)CCO[N+](=O)[O-])C1=CC(=C(Br)Br)OC1=O (configuration not stated) | 33.6% | Non-toxic | Dose-dependent effect |  | inactive | 72.3 | 51.5 | inactive | 1 µM |  | Non-toxic |  |  |  |  | 2 |
